Laboratory results reported in publication PMC11491786 (Zoological Research, 2024).
No end group written: not given here.

Tests used:
PK [1] = target: T1, PK (Homo sapiens, UniProt P03952); test: SPR, PK over LE6-coupled chip; type: binding
PK [2] = target: T1, PK; test: Chromogenic assay, PK; type: biochemical
Target sequence in this assay (P03952 391-638 limits assumed): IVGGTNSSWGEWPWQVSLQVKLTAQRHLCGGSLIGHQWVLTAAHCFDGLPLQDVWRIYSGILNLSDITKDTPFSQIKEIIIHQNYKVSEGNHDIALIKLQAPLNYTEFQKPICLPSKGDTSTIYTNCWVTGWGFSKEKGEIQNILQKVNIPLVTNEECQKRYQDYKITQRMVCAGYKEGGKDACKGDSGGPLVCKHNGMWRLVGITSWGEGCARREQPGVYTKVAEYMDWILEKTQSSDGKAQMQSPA
Target sequence in this assay (P03952 20-390 partner limits assumed): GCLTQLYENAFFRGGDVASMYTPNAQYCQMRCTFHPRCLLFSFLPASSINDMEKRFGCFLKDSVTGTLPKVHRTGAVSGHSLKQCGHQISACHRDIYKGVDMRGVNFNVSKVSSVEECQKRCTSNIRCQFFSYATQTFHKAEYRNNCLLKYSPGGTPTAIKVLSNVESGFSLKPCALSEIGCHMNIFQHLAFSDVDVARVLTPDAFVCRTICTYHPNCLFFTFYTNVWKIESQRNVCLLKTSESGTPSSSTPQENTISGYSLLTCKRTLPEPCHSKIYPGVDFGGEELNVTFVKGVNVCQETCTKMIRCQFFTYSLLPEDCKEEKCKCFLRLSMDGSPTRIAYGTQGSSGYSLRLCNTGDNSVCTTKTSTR

FXIIa [3] = target: T2, FXIIa (Homo sapiens, UniProt P00748); test: SPR, FXIIa over LE6-coupled chip; type: binding; conditions: read-out: Kd (dissociation rate constant)
T2 sequence (P00748 373-615 limits assumed): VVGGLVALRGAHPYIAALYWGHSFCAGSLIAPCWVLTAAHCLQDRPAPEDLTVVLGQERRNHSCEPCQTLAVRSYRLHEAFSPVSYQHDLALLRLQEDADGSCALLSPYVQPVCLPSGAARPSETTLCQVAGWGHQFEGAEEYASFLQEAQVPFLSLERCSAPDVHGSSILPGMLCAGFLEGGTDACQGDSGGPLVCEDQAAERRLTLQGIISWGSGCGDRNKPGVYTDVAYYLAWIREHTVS
T2 sequence (P00748 20-372 partner limits assumed): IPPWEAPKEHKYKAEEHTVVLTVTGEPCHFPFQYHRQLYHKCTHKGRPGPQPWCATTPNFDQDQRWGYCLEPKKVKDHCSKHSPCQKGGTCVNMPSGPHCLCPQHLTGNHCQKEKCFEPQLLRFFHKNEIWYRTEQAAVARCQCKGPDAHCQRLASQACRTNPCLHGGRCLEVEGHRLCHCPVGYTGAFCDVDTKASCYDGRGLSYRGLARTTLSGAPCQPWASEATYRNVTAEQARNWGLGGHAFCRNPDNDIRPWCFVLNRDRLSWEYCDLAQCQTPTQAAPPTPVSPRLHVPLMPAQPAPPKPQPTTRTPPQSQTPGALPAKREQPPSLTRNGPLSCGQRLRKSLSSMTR

FXIIa [4] = target: T2, FXIIa; test: Chromogenic assay, FXIIa; type: biochemical
erythrocytes = test: Hemolysis assay; type: cell-based, human; conditions: up to 200 μg/mL (285 μmol/L), 30 min, 37 °C, PBS pH 7.2, 540 nm
Method in brief: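 Human blood was centrifuged for 10 min at 3 500 r/min and 25°C. The erythrocytes were resuspended in PBS (0.01 mol/L, pH 7.2) and exposed to test compound (12.5–200 µg/mL, plus 0) or 0.1% Triton X-100 (positive control) for 30 min at 37°C. Samples were spun 5 min at 3 500 r/min and the supernatant A540 read; n=2–3.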

HEK 293T cells = test: Cytotoxicity assay; type: cell-based, human; conditions: 12.5 to 200 μg/mL, 8 h, CCK8
Method in brief: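 HEK 293T cells were grown in DMEM/F-12 with 10% FBS and 1% penicillin-streptomycin at 37°C, 5% CO2. They were seeded at 3×10^4 cells/well and allowed 12 h to adhere. Test compound (12.5–200 µg/mL, plus 0) was added for 8 h. CCK-8 was then added for 3 h and OD450 read. Viability is given as % of untreated control; n=8–12.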

mouse splenocytes = test: Cytotoxicity assay; type: cell-based; conditions: 12.5 to 200 μg/mL, 8 h, CCK8
Method in brief: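 Mouse splenocytes were prepared by crushing fresh spleens in PBS and passing them through a 200-mesh sieve. Cells were cultured in RPMI1640 at 37°C, 5% CO2, seeded at 2×10^5 cells/well and given 12 h to settle. Test compound (12.5–200 µg/mL, plus 0) was added for 8 h, followed by CCK-8 for 3 h and an OD450 read. Viability is reported as % of control; n=8–12.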

[5] = tested on: mouse peritoneal macrophages; test: Cytotoxicity assay; type: cell-based; conditions: 12.5 to 200 μg/mL, 8 h, CCK8
Method in brief: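 Peritoneal macrophages were elicited in mice with i.p. 3% thioglycollate broth and collected by PBS lavage after 3 days. Cells were cultured in RPMI1640 at 37°C, 5% CO2, seeded at 1×10^6 cells/well and allowed 12 h to adhere. Test compound (12.5–200 µg/mL, plus 0) was added for 8 h, then CCK-8 for 3 h and OD450 read. Viability is expressed as % of control; n=8–12.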

male C57BL/6 J mice = test: Bleeding assay; type: in vivo, mouse
Method in brief: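 Dosing 15 min before cutting: test compound at 0.5 or 2 mg/kg i.v., 0.9% saline (control) or heparin sodium 2 500 U/kg (reference). Mice were male C57BL/6J, 6 weeks old, 18–20 g, n=6–7. Tail cut 2 mm from the tip and immersed in sterile saline at 37°C. Bleeding time recorded until blood flow stopped.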

male C57BL/6J mice = test: FeCl3-induced carotid artery thrombosis; type: in vivo, mouse; conditions: 2 500 U/kg i.v., 10% FeCl3, 5 min and 10 min, vs PBS-treated group
Method in brief: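 Male C57BL/6J mice (6 weeks old, n=6–7) were given i.v. saline (100 µL; control), heparin sodium 2 500 U/kg, or test compound at 0.5 or 2 mg/kg, 5 min before induction, under anaesthesia. Filter paper with 10% (w/v) FeCl3 was applied to the exposed left carotid artery for 30 s. Flow in the region of interest was followed by laser speckle perfusion imaging for 30 min, with images analysed at 5 and 10 min. Occlusion was scored as a red-to-blue change.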

acute IS patients = conditions: ref Kim, 2019; Simão et al., 2017; cited from earlier work
[6] = target: T3, activated factor XII (FXIIa) (UniProt P00748 20-372; P00748 373-615); test: cell-based or functional assay
T3 sequence (looked up) 1: T2 sequence (P00748 20-372 partner limits assumed)
T3 sequence (looked up) 2: T2 sequence (P00748 373-615 limits assumed)

plasma kallikrein (PK) [7] = target: T4, plasma kallikrein (PK) (UniProt P03952 20-390; P03952 391-638); test: SPR
T4 sequence (P03952 20-390, chain 1 of 2): as the sequence (P03952 20-390 partner limits assumed) above
T4 sequence (P03952 391-638, chain 2 of 2): as the sequence (P03952 391-638 limits assumed) above

[8] = target: T3, activated factor XII (FXIIa); test: SPR
plasma kallikrein (PK) [9] = target: T4, plasma kallikrein (PK); test: chromogenic enzyme inhibition assay
[10] = target: T3, activated factor XII (FXIIa); test: chromogenic enzyme inhibition assay

Molecule LSEEPE [LE6, Leu-Ser-Glu-Glu-Pro-Glu] has a kon (PK [1]; read-out: Ka (association rate constant)) of 1790 M⁻¹ s⁻¹, a koff (PK [1]; read-out: Kd (dissociation rate constant)) of 0.0141 s⁻¹ and an IC50 (PK [2]) of roughly 71 µM. It also gave a koff (FXIIa [3]) of 0.118 s⁻¹, an IC50 (FXIIa [4]) of 71 µM and an inhibition at 285 µM (FXIIa [4]; read-out: inhibition rate of FXIIa) of 88.6%. For the same molecule, the hemolysis (erythrocytes) was “no hemolytic side effects”, the “toxic effects on proliferation” value (HEK 293T cells) was “no toxic effects” and the “toxic effects on proliferation” value (mouse splenocytes) was “no toxic effects”. For the same molecule, the “toxic effects on proliferation” value [5] was “no toxic effects”, the bleeding time (male C57BL/6 J mice; 0.5 mg/kg i.v., 15 min before tail cut, n=6–7) was “without notably extending bleeding time” and the “bleeding time relative to heparin sodium” value (male C57BL/6 J mice; LE6 2 mg/kg i.v. vs heparin sodium 2 500 U/kg i.v.) was “approximately half that induced by the clinically anticoagulant heparin sodium”.

With heparin sodium the “blood flow after FeCl3-induction” value (male C57BL/6J mice) was “increased blood flow at 5 min and 10 min”.

For tissue plasminogen activator [tPA], the “efficacy in acute IS” value (acute IS patients) is listed as “efficacious when administered within 4.5 hours of stroke onset”.

For LSEEPE [oligopeptide LE6 (Leu-Ser-Glu-Glu-Pro-Glu)], the “FXIIa activity on chromogenic substrate S-2302, IC50” value [6] was 71 µM, the Kd (plasma kallikrein (PK) [7]) was 7.88 µM and the Kd [8] was 46.4 µM. For the same molecule, the Ki (plasma kallikrein (PK) [9]) was 44 µM and the Ki [10] was 6.37 µM.
